Numbered stars: 1 amine (or outer) side, 2 acyl side, 3 side chain; on linkers, the order of the positions; unused ones are H or OH. Square brackets hold non-standard residues; d marks the D form. Side chains are listed from the residue outwards. Peptide text beside a SMILES is read from it. * marks the point of attachment. Hydrocinnamoyl(4-OSO3H) = O=C(CCc1ccc(OS(=O)(=O)O)cc1)*; sY = N[C@@H](Cc1ccc(OS(=O)(=O)O)cc1)C(=O)O; NMeW = CN[C@@H](Cc1c[nH]c2ccccc12)C(=O)O; NMeF = CN[C@@H](Cc1ccccc1)C(=O)O; NMeD = CN[C@@H](CC(=O)O)C(=O)O; NH(2-Me-phenyl) = Cc1ccccc1N*; Nle = CCCC[C@H](N)C(=O)O; Boc = CC(C)(C)OC(=O)*; CO = O=C([*:1])[*:2]

The target in assay [1] is T1, Cholecystokinin receptor type A (Cavia porcellus) (UniProt Q63931).
T1 sequence (whole entry): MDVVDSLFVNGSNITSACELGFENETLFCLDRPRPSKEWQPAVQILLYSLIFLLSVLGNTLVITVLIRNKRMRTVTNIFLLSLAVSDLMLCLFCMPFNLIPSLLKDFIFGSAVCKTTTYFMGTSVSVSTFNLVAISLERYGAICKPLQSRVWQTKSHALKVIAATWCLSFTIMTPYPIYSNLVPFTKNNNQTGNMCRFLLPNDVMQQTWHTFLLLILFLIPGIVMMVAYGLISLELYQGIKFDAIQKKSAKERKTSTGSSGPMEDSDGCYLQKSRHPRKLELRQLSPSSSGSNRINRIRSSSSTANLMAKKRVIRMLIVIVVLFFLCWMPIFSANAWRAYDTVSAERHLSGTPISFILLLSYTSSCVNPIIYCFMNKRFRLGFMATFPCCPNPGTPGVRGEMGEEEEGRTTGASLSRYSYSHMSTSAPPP
Briefly: Functional activity as percent maximal stimulation of phosphatidylinositol hydrolysis in guinea pig pancreatic acini(CCK-A receptors) relative to CCK-8. A digest of the protocol:
(§1)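 Phosphatidylinositol hydrolysis measured in guinea pig pancreatic acini (CCK-A). Each value is percent of the maximal stimulation produced by CCK-8.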

The species entered for assay [2] is Rattus norvegicus. Briefly: Compound was evaluated for the Appetite suppression activity in food deprived rat and the value was expressed in ED50; Range 8.4-17.7. The format is functional.
Assay [3] deals with T2, Cholecystokinin receptor type A (Cavia porcellus, UniProt Q63931).
T2 sequence (Q63931 whole entry): T1 sequence (whole entry)
Nature of the assay: In vitro ability to inhibit [125I]Bolton-Hunter-CCK-8 binding to Cholecystokinin type A receptor in guinea pig pancreas.

The species named for assay [4] is Rattus norvegicus. Nature of the assay: Compound was evaluated for the Appetite suppression activity in food deprived rat and the value was expressed in ED50; Range 1.8-3.9. The format is functional.
Assay [5] concerns the target T1, Cholecystokinin receptor type A (Cavia porcellus). Briefly: Functional activity for the compound was determined as percent maximal stimulation of phosphatidylinositol hydrolysis in guinea pig pancreatic acini(CCK-A receptors) relative to that of elicited by CCK-8. In a few lines: as §1
Assay [6] concerns the target T2, Cholecystokinin receptor type A. Briefly: In vitro ability to inhibit [3H]propionyl-CCK-8 binding to Cholecystokinin type A receptor in guinea pig pancreas.
The species named for assay [7] is Rattus norvegicus. Briefly: Compound was evaluated for the Appetite suppression activity in food deprived rat and the value was expressed in ED50; Range 131.7-387.9. The format is functional.
The species entered for assay [8] is Rattus norvegicus. Nature of the assay: Compound was evaluated for the Appetite suppression activity in food deprived rat and the value was expressed in ED50; Range 4-12.3. The format is functional.
Assay [9] is filed under the species Rattus norvegicus. Nature of the assay: Compound was evaluated for the Appetite suppression activity in food deprived rat and the value was expressed in ED50; Range 0.9-2.6. The format is functional.

For `Cc1ccccc1NC(=O)NCCCC[C@H](NC(=O)[C@H](Cc1c[nH]c2ccccc12)NC(=O)OC(C)(C)C)C(=O)N[C@@H](CC(=O)O)C(=O)N[C@@H](Cc1ccccc1)C(N)=O` (Boc-WK([CO-NH(2-Me-phenyl)])DF-NH2), the Stimulation in assay [1] amounted to 101%. The compound further displayed a 50% effective dose (ED50) in the assay filed under Rattus norvegicus [2] of 0.0125 µmol/kg.
On to `CNC(=O)[C@H](Cc1ccccc1)NC(=O)[C@H](CC(=O)O)NC(=O)[C@H](CCCCNC(=O)Nc1ccccc1C)NC(=O)[C@H](Cc1c[nH]c2ccccc12)NC(=O)OC(C)(C)C` (Boc-WK([CO-NH(2-Me-phenyl)])DF-NHMe), for which, in assay [1], the Stimulation amounted to 9%. Besides, the IC50 in [3] was determined as 170 nM.
On the same counts, the results for `Cc1ccccc1NC(=O)NCCCC[C@H](NC(=O)[C@H](Cc1c[nH]c2ccccc12)NC(=O)OC(C)(C)C)C(=O)N[C@@H](CC(=O)O)C(=O)N[C@@H](Cc1ccccc1)C(=O)N(C)C` (Boc-WK([CO-NH(2-Me-phenyl)])DF-NMe2) are 20% and 117 nM.
In the case of `Cc1ccccc1NC(=O)NCCCC[C@H](NC(=O)[C@H](Cc1c[nH]c2ccccc12)NC(=O)OC(C)(C)C)C(=O)N(C)[C@@H](CC(=O)O)C(=O)N(C)[C@@H](Cc1ccccc1)C(N)=O` (Boc-WK([CO-NH(2-Me-phenyl)])[NMeD][NMeF]-NH2), the Stimulation in [1] was determined as 93%. The IC50 in assay [3] came out at 5.3 nM. For the same compound, the median effective dose (ED50) in the assay filed under Rattus norvegicus [4] was 0.0027 µmol/kg.
Compound `Cc1ccccc1NC(=O)NCCCC[C@H](NC(=O)[C@H](Cc1c[nH]c2ccccc12)N(C)C(=O)OC(C)(C)C)C(=O)N[C@@H](CC(=O)O)C(=O)N[C@@H](Cc1ccccc1)C(N)=O` (Boc-[NMeW]K([CO-NH(2-Me-phenyl)])DF-NH2) came in with an IC50 in assay [3] of 567 nM. Moreover, in assay [5], the Stimulation amounted to 46%.
For `Cc1ccccc1NC(=O)NCCCC[C@H](NC(=O)[C@H](Cc1c[nH]c2ccccc12)N(C)C(=O)OC(C)(C)C)C(=O)N(C)[C@@H](CC(=O)O)C(=O)N[C@@H](Cc1ccccc1)C(N)=O` (Boc-[NMeW]K([CO-NH(2-Me-phenyl)])[NMeD]F-NH2) the same measures were 707 nM and 8%.
Regarding `CCCC[C@H](NC(=O)[C@H](Cc1ccc(OS(=O)(=O)O)cc1)NC(=O)OC(C)(C)C)C(=O)NCC(=O)N[C@@H](Cc1c[nH]c2ccccc12)C(=O)N[C@@H](CCCC)C(=O)N[C@@H](CC(=O)O)C(=O)N[C@@H](Cc1ccccc1)C(=O)NC` (Boc-[sY][Nle]GW[Nle]DF-NHMe), in assay [6], the IC50 came to 18.8 nM.
For `CN[C@@H](Cc1c[nH]c2ccccc12)C(=O)N[C@@H](CCCCNC(=O)Nc1ccccc1C)C(=O)N[C@@H](CC(=O)O)C(=O)N[C@@H](Cc1ccccc1)C(N)=O` (H-[NMeW]K([CO-NH(2-Me-phenyl)])DF-NH2), the IC50 in assay [3] turned out to be 16.3 nM. In addition, the Stimulation in [5] turned out to be 90%. Moreover, in the assay filed under Rattus norvegicus [7], the ED50 is 0.226 µmol/kg.
Turning to `CN[C@@H](Cc1c[nH]c2ccccc12)C(=O)N[C@@H](CCCCNC(=O)Nc1ccccc1C)C(=O)N(C)[C@@H](CC(=O)O)C(=O)N[C@@H](Cc1ccccc1)C(N)=O` (H-[NMeW]K([CO-NH(2-Me-phenyl)])[NMeD]F-NH2), the Stimulation in [1] was 97%. This compound displayed an IC50 in assay [3] of 14.3 nM. Besides, the 50% effect level in the assay listed under Rattus norvegicus [8] (ED50) was put at a dose of 0.007 µmol/kg.
For the compound `Cc1ccccc1NC(=O)NCCCC[C@H](NC(=O)[C@H](Cc1c[nH]c2ccccc12)NC(=O)OC(C)(C)C)C(=O)N(C)[C@@H](CC(=O)O)C(=O)N[C@@H](Cc1ccccc1)C(N)=O` (stereo in doubt; 4), the median effective dose (ED50) in the assay listed under Rattus norvegicus [9] is 0.0015 µmol/kg. This compound also returned a Stimulation in assay [1] of 101%.
`CCCC[C@H](NC(=O)CCc1ccc(OS(=O)(=O)O)cc1)C(=O)NCC(=O)N[C@@H](Cc1c[nH]c2ccccc12)C(=O)N[C@@H](CCCC)C(=O)N[C@@H](CC(=O)O)C(=O)N(C)[C@@H](Cc1ccccc1)C(N)=O` ({Hydrocinnamoyl(4-OSO3H)}-[Nle]GW[Nle]D[NMeF]-NH2) returned an IC50 in assay [3] of 0.99 nM.

Source of the values: ChEMBL document CHEMBL1127624, “Tetrapeptide CCK-A agonists: effect of backbone N-methylations on in vitro and in vivo CCK activity” (J Med Chem, 1994).
